# Measured values taken from ChEMBL document CHEMBL4689842, “EUbOPEN Chemogenomics Library wave 1” (2021).
# Tested on: HEK-293T
# Experiment: Multiplex assay against HEK293T;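 on Population Tubulin-Different-Phenotype (%): share of the cells with healthy nuclei that show this phenotype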
# Type: toxicity, cell-based
# Conditions: human
# Procedure, shortened: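 Imaging took place on a CQ1 microscope at 37°C and 5% CO2 once compound had been added to live cells stained at seeding with Hoechst33342, BioTracker Green Microtubule Cytoskeleton Dye, MitoTracker Red and Annexin V Alexa Fluor 680. CellPathfinder machine-learning gating classed cells as Hoechst high-intensity objects or normal cells, classed normal cells as having healthy, pyknosed or fragmented nuclei, and classed pyknosed cells as mitotic or apoptotic. Tubulin, mitochondrial-mass and membrane-permeability phenotypes are per cents of the healthy-nucleus cells.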
# [1] = 12 h, 1 µM, compound concentration 1 uM, replicate 1
# [2] = 12 h, 1 µM, compound concentration 1 uM, replicate 2
# [3] = 12 h, 10 µM, compound concentration 10 uM, replicate 1
# [4] = 12 h, 10 µM, compound concentration 10 uM, replicate 2
# [5] = 24 h, 1 µM, compound concentration 1 uM, replicate 1
# [6] = 24 h, 1 µM, compound concentration 1 uM, replicate 2
# [7] = 24 h, 10 µM, compound concentration 10 uM, replicate 1
# [8] = 24 h, 10 µM, compound concentration 10 uM, replicate 2
# [9] = 48 h, 1 µM, compound concentration 1 uM, replicate 1
# [10] = 48 h, 1 µM, compound concentration 1 uM, replicate 2
# [11] = 48 h, 10 µM, compound concentration 10 uM, replicate 1
# [12] = 48 h, 10 µM, compound concentration 10 uM, replicate 2
structure (smiles),measurement,setting,value
CN(C)C(=O)N[C@H]1CC[C@H](CCN2CCN(c3cccc(Cl)c3Cl)CC2)CC1.Cl [CARIPRAZINE HYDROCHLORIDE],Population Apoptotic (%),[1],48%
same,Population Fragmented Nuclei (%),[1],12%
same,Population Healthy Nuclei (%),[1],44%
same,Population Hoechst High Intensity Objects (%),[1],13%
same,Population Membrane Permeable-Phenotype (%),[1],1%
same,Population Mitochondria Different-Phenotype (%),[1],88%
same,Population Mitotic Cells (%),[1],51%
same,Population Normal (%),[1],86%
same,Population Pyknosed Nuclei (%),[1],42%
same,Population Tubulin-Different-Phenotype (%),[1],59%
same,Total Cell Count,[1],326
same,Population Apoptotic (%),[2],20%
same,Population Fragmented Nuclei (%),[2],4%
same,Population Healthy Nuclei (%),[2],42%
same,Population Hoechst High Intensity Objects (%),[2],4%
same,Population Membrane Permeable-Phenotype (%),[2],2%
same,Population Mitochondria Different-Phenotype (%),[2],32%
same,Population Mitotic Cells (%),[2],79%
same,Population Normal (%),[2],95%
same,Population Pyknosed Nuclei (%),[2],53%
same,Population Tubulin-Different-Phenotype (%),[2],24%
same,Total Cell Count,[2],213
same,Population Apoptotic (%),[3],85%
same,Population Fragmented Nuclei (%),[3],7%
same,Population Healthy Nuclei (%),[3],25%
same,Population Hoechst High Intensity Objects (%),[3],15%
same,Population Membrane Permeable-Phenotype (%),[3],1%
same,Population Mitochondria Different-Phenotype (%),[3],98%
same,Population Mitotic Cells (%),[3],14%
same,Population Normal (%),[3],84%
same,Population Pyknosed Nuclei (%),[3],67%
same,Population Tubulin-Different-Phenotype (%),[3],98%
same,Total Cell Count,[3],285
same,Population Apoptotic (%),[4],83%
same,Population Fragmented Nuclei (%),[4],4%
same,Population Healthy Nuclei (%),[4],16%
same,Population Hoechst High Intensity Objects (%),[4],6%
same,Population Membrane Permeable-Phenotype (%),[4],6%
same,Population Mitochondria Different-Phenotype (%),[4],96%
same,Population Mitotic Cells (%),[4],16%
same,Population Normal (%),[4],93%
same,Population Pyknosed Nuclei (%),[4],79%
same,Population Tubulin-Different-Phenotype (%),[4],93%
same,Total Cell Count,[4],210
same,Population Apoptotic (%),[5],46%
same,Population Fragmented Nuclei (%),[5],14%
same,Population Healthy Nuclei (%),[5],57%
same,Population Hoechst High Intensity Objects (%),[5],11%
same,Population Membrane Permeable-Phenotype (%),[5],1%
same,Population Mitochondria Different-Phenotype (%),[5],77%
same,Population Mitotic Cells (%),[5],53%
same,Population Normal (%),[5],88%
same,Population Pyknosed Nuclei (%),[5],27%
same,Population Tubulin-Different-Phenotype (%),[5],55%
same,Total Cell Count,[5],379
same,Population Apoptotic (%),[6],12%
same,Population Fragmented Nuclei (%),[6],2%
same,Population Healthy Nuclei (%),[6],63%
same,Population Hoechst High Intensity Objects (%),[6],2%
same,Population Membrane Permeable-Phenotype (%),[6],4%
same,Population Mitochondria Different-Phenotype (%),[6],34%
same,Population Mitotic Cells (%),[6],87%
same,Population Normal (%),[6],97%
same,Population Pyknosed Nuclei (%),[6],33%
same,Population Tubulin-Different-Phenotype (%),[6],33%
same,Total Cell Count,[6],275
same,Population Apoptotic (%),[7],90%
same,Population Fragmented Nuclei (%),[7],11%
same,Population Healthy Nuclei (%),[7],29%
same,Population Hoechst High Intensity Objects (%),[7],14%
same,Population Membrane Permeable-Phenotype (%),[7],0%
same,Population Mitochondria Different-Phenotype (%),[7],98%
same,Population Mitotic Cells (%),[7],9%
same,Population Normal (%),[7],85%
same,Population Pyknosed Nuclei (%),[7],59%
same,Population Tubulin-Different-Phenotype (%),[7],100%
same,Total Cell Count,[7],289
same,Population Apoptotic (%),[8],87%
same,Population Fragmented Nuclei (%),[8],3%
same,Population Healthy Nuclei (%),[8],37%
same,Population Hoechst High Intensity Objects (%),[8],7%
same,Population Membrane Permeable-Phenotype (%),[8],2%
same,Population Mitochondria Different-Phenotype (%),[8],97%
same,Population Mitotic Cells (%),[8],12%
same,Population Normal (%),[8],92%
same,Population Pyknosed Nuclei (%),[8],58%
same,Population Tubulin-Different-Phenotype (%),[8],96%
same,Total Cell Count,[8],241
same,Population Apoptotic (%),[9],29%
same,Population Fragmented Nuclei (%),[9],9%
same,Population Healthy Nuclei (%),[9],78%
same,Population Hoechst High Intensity Objects (%),[9],7%
same,Population Membrane Permeable-Phenotype (%),[9],0%
same,Population Mitochondria Different-Phenotype (%),[9],37%
same,Population Mitotic Cells (%),[9],70%
same,Population Normal (%),[9],92%
same,Population Pyknosed Nuclei (%),[9],12%
same,Total Cell Count,[9],609
same,Population Apoptotic (%),[10],10%
same,Population Fragmented Nuclei (%),[10],6%
same,Population Healthy Nuclei (%),[10],80%
same,Population Hoechst High Intensity Objects (%),[10],2%
same,Population Membrane Permeable-Phenotype (%),[10],2%
same,Population Mitochondria Different-Phenotype (%),[10],15%
same,Population Mitotic Cells (%),[10],89%
same,Population Normal (%),[10],97%
same,Population Pyknosed Nuclei (%),[10],13%
same,Population Tubulin-Different-Phenotype (%),[10],35%
same,Total Cell Count,[10],516
same,Population Apoptotic (%),[11],78%
same,Population Fragmented Nuclei (%),[11],16%
same,Population Healthy Nuclei (%),[11],41%
same,Population Hoechst High Intensity Objects (%),[11],15%
same,Population Membrane Permeable-Phenotype (%),[11],0%
same,Population Mitochondria Different-Phenotype (%),[11],99%
same,Population Mitotic Cells (%),[11],21%
same,Population Normal (%),[11],84%
same,Population Pyknosed Nuclei (%),[11],42%
same,Population Tubulin-Different-Phenotype (%),[11],94%
same,Total Cell Count,[11],342
same,Population Apoptotic (%),[12],82%
same,Population Fragmented Nuclei (%),[12],7%
same,Population Healthy Nuclei (%),[12],51%
same,Population Hoechst High Intensity Objects (%),[12],6%
same,Population Mitochondria Different-Phenotype (%),[12],95%
same,Population Mitotic Cells (%),[12],17%
same,Population Normal (%),[12],93%
same,Population Pyknosed Nuclei (%),[12],41%
same,Population Tubulin-Different-Phenotype (%),[12],92%
same,Total Cell Count,[12],274
